Data reported in ChEMBL document CHEMBL4261600 (Eur J Med Chem, 2018).
Active and inactive are the calls of the source.

What was measured:
[1] = target: Cyclin-dependent kinase 7 (Homo sapiens) (UniProt P50613); assay: Inhibition of CDK7 in human HL60 cells assessed as decrease in RNA polymerase 2 phosphorylation at Ser 5 residues up to 3 uM after 2 hrs by immunoblotting analysis; format: cell-based
[2] = system: Phosphatidylinositol 4,5-bisphosphate 3-kinase catalytic subunit alpha isoform (Homo sapiens), P42336 [I800L]; assay: Binding affinity to human partial length PIK3CA I800L mutant (R108 to N1068 residues) expressed in mammalian expression system assessed as remaining unbound target protein level at 1000 nM by Kinomescan method relative to control
Summary of the method: (§1)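 KINOMEscan competition-binding profiling across the panel of 468 kinases and mutants, with inhibitor tested at 1 μM. Binding is expressed as percent of control, with DMSO as the reference control.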

[3] = target: Tyrosine-protein kinase receptor UFO (Homo sapiens) (UniProt P30530); assay: Binding affinity to wild-type human partial length AXL (R497 to Y821 residues) expressed in bacterial expression system assessed as remaining unbound target protein level at 1000 nM by Kinomescan method relative to control
Summary of the method: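 KINOMEscan competition binding profile across a panel of 468 kinases and mutants, with the inhibitor tested at a single concentration of 1 μM. Binding is reported as percent of control, meaning signal relative to a DMSO control.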

[4] = AUC (0 to t) in mouse at 3 mg/kg, iv by LC-MS/MS analysis; format: ADME, organism-based; details: in vivo
Summary of the method: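 Non-compartmental PK. Male SD rats 190-210 g, mice and beagle dogs acclimatized one week, fasted 12 h with water, split into iv and po groups (mice 48, rats 6, dogs 6). iv 3/3/2 mg/kg (mice/rats/dogs); po 10/20/10 mg/kg; vehicle DMSO in 5% glucose water. Blood at 2 or 5 to 720 min; plasma protein-precipitated with methanol, caffeine internal standard, LC-MS/MS.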

[5] = target: NT-3 growth factor receptor (Homo sapiens) (UniProt Q16288); assay: Binding affinity to wild-type human partial length TRKC (Q531 to G825 residues) expressed in mammalian expression system assessed as remaining unbound target protein level at 1000 nM by Kinomescan method relative to control
MOLM-14 = assay: Antiproliferative activity against human MOLM14 cells after 72 hrs by Celltiter-Glo assay; format: functional; details: MOLM-14, 72 h
Summary of the method: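 Cells seeded at 3000/well in 96-well plates, exposed to serially diluted compound for 72 h at 37 °C, 5% CO2. Viability read by CellTiter-Glo luminescence and normalized to DMSO control. GI50 derived from curve fit, mean of three independent measurements. Culture media: DMEM/10% FBS for adherent lines; IMDM for MV4-11 and MEC-1/2; RPMI 1640 for suspension lines and CHL.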

[6] = system: Phosphatidylinositol 4,5-bisphosphate 3-kinase catalytic subunit alpha isoform (Homo sapiens), P42336 [E545A]; assay: Binding affinity to human partial length PIK3CA E545A mutant (R108 to N1068 residues) expressed in mammalian expression system assessed as remaining unbound target protein level at 1000 nM by Kinomescan method relative to control; summary of the method: as §1
[7] = target: Ribosomal protein S6 kinase beta-1 (Homo sapiens) (UniProt P23443); assay: Binding affinity to wild-type human partial length S6K1 (M1 to S421 residues) expressed in mammalian expression system assessed as remaining unbound target protein level at 1000 nM by Kinomescan method relative to control
[8] = target: Cyclin-dependent kinase 5/CDK5 activator 1 (Homo sapiens, UniProt Q00535); assay: Inhibition of recombinant full length His/GST-tagged human CDK5/p25 expressed in baculovirus expression system
[9] = target: Serine/threonine-protein kinase 38-like (Homo sapiens) (UniProt Q9Y2H1); assay: Binding affinity to wild-type human partial length NDR2 (N34 to E447 residues) expressed in bacterial expression system assessed as remaining unbound target protein level at 1000 nM by Kinomescan method relative to control
[10] = target: Interferon-induced, double-stranded RNA-activated protein kinase (Homo sapiens) (UniProt P19525); assay: Binding affinity to wild-type human partial length PRKR (F247 to C551 residues) expressed in bacterial expression system assessed as remaining unbound target protein level at 1000 nM by Kinomescan method relative to control
[11] = target: Mitogen-activated protein kinase 13 (Homo sapiens) (UniProt O15264); assay: Binding affinity to wild-type human full length p38-delta (M1 to L365 residues) expressed in bacterial expression system assessed as remaining unbound target protein level at 1000 nM by Kinomescan method relative to control
Summary of the method: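 Profiled in a KINOMEscan binding panel with the inhibitor at a single concentration of 1 μM. Binding to each kinase was read out as percent of control, relative to a DMSO control. Strong binders were defined as those with a percent control value below 1.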

[12] = target: Cyclin-dependent kinase 2 (Homo sapiens) (UniProt P24941); assay: Binding affinity to wild-type human full length CDK2 (M1 to L298 residues) expressed in bacterial expression system assessed as remaining unbound target protein level at 1000 nM by Kinomescan method relative to control
Summary of the method: (§2)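 Single-point competition binding screen across a panel of 468 kinases and mutants, with the inhibitor at 1 μM. Binding is read out as percent of a DMSO control, and targets below 1 percent control were classed as strong binders.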

[13] = target: CDK4/Cyclin D3 (Homo sapiens) (UniProt P11802+P30281); assay: Binding affinity to wild-type human full length CDK4/cyclinD3 (M1 to E303 residues) expressed in mammalian expression system assessed as remaining unbound target protein level at 1000 nM by Kinomescan method relative to control
Summary of the method: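 KINOMEscan competitive binding profile at 1 μM inhibitor. Remaining target binding reported as percent of DMSO control.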

[14] = target: Interleukin-1 receptor-associated kinase 4 (Homo sapiens) (UniProt Q9NWZ3); assay: Binding affinity to wild-type human partial length IRAK4 (M1 to S460 residues) expressed in mammalian expression system assessed as remaining unbound target protein level at 1000 nM by Kinomescan method relative to control
Summary of the method: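 KINOMEscan binding panel of 468 kinases/mutants. Inhibitor was tested at a single concentration of 1 μM. Binding is reported as percent of control, defined relative to a DMSO control.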

[15] = system: Tyrosine-protein kinase ABL1 (Homo sapiens), P00519 [F317L]; assay: Binding affinity to human phosphorylated ABL1 F317L mutant (S229 to K512 residues) expressed in mammalian expression system assessed as remaining unbound target protein level at 1000 nM by Kinomescan method relative to control; summary of the method: as §2
[16] = target: Tyrosine-protein kinase JAK2 (Homo sapiens) (UniProt O60674); assay: Binding affinity to wild-type human partial length JAK2 JH1 catalytic domain (A829 to G1132 residues) expressed in mammalian expression system assessed as remaining unbound target protein level at 1000 nM by Kinomescan method relative to control
[17] = system: Proto-oncogene tyrosine-protein kinase receptor Ret (Homo sapiens), P07949 [M918T]; assay: Binding affinity to human partial length RET M918T mutant (E713 to D1014 residues) expressed in bacterial expression system assessed as remaining unbound target protein level at 1000 nM by Kinomescan method relative to control; summary of the method: as §1
Proto-oncogene tyrosine-protein kinase receptor Ret (Homo sapiens), P07949 [M918T], sequence (P07949 whole entry M918T, the tested form may be a part): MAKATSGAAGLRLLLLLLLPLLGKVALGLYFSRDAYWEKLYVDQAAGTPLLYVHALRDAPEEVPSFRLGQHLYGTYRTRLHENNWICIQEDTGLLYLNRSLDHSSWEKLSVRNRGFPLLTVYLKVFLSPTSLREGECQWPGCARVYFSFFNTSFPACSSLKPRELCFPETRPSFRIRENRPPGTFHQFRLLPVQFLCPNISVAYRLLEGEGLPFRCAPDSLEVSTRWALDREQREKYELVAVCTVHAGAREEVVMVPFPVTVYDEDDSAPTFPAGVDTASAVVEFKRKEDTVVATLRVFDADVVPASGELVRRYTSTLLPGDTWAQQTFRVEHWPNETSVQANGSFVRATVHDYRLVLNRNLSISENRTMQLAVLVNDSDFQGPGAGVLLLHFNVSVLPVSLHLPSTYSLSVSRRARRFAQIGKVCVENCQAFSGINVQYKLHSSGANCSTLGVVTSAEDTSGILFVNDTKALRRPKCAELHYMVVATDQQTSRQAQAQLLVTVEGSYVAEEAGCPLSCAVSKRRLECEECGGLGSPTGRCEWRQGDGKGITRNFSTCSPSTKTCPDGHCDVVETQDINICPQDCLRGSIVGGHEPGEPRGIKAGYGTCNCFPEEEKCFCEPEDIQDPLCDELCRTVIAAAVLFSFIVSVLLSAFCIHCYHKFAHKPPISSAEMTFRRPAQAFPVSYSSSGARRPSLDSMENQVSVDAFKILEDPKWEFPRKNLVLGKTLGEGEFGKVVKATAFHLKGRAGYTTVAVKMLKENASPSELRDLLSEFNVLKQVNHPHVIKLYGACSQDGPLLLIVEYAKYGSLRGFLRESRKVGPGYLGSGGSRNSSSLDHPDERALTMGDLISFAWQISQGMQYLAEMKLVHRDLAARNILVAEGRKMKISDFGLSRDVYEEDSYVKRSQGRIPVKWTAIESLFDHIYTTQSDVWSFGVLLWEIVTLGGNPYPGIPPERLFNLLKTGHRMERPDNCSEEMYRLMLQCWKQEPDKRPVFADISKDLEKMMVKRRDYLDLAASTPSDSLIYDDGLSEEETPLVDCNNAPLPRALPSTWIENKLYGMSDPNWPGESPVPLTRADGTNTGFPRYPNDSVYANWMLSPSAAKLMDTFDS

Tyrosine-protein kinase receptor UFO (Homo sapiens), sequence (P30530 whole entry, the tested form may be a part): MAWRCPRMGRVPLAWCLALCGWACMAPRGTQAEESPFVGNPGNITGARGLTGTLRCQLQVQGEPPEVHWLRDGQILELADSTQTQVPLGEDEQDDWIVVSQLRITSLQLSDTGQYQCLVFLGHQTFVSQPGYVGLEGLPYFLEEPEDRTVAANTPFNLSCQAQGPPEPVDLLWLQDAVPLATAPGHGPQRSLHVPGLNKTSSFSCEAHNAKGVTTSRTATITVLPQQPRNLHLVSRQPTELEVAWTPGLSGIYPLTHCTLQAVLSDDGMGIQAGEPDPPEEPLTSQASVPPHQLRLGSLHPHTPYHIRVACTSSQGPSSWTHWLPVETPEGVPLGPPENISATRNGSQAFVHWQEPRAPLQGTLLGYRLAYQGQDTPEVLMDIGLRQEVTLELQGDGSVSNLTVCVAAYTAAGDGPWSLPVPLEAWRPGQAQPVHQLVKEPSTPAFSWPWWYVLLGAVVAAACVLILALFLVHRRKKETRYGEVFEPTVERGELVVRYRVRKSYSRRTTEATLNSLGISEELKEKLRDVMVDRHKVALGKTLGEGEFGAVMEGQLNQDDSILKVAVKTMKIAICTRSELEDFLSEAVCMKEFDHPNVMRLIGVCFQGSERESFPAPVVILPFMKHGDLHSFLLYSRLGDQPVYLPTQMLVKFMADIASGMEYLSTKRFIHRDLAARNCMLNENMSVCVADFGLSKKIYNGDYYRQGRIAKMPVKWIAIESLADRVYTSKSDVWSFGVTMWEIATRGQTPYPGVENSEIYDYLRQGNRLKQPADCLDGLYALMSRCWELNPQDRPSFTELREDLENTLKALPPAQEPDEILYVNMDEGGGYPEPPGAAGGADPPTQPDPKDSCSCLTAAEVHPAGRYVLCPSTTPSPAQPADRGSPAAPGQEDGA
Phosphatidylinositol 4,5-bisphosphate 3-kinase catalytic subunit alpha isoform (Homo sapiens), P42336 [E545A], sequence (P42336 whole entry E545A, the tested form may be a part, canonical isoform): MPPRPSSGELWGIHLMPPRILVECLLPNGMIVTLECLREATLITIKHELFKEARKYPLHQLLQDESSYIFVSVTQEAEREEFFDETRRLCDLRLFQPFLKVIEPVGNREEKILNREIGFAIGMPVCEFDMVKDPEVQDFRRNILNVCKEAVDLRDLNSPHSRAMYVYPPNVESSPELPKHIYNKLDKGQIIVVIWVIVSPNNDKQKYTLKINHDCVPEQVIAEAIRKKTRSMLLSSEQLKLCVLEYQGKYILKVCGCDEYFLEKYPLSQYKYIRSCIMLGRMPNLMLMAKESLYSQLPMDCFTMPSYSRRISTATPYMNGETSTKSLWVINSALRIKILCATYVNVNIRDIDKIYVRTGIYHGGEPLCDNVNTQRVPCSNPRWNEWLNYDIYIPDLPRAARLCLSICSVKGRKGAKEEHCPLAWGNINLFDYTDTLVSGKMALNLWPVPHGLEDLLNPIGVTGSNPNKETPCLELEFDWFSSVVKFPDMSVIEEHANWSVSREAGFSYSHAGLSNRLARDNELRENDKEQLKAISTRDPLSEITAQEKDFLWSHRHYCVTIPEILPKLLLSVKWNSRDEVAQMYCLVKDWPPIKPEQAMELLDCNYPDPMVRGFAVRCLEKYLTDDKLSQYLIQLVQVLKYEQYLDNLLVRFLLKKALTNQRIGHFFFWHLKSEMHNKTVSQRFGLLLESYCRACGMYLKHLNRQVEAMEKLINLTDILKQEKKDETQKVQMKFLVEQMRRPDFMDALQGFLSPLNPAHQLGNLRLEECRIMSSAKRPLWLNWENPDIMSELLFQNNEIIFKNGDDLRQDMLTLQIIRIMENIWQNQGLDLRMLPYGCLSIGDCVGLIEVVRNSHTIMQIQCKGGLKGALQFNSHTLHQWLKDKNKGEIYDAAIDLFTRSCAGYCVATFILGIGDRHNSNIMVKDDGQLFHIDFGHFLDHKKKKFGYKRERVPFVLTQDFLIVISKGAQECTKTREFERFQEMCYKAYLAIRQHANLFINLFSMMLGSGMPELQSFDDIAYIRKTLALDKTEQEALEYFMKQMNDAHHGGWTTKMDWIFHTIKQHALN
Mitogen-activated protein kinase 13 (Homo sapiens), sequence (O15264 whole entry, the tested form may be a part): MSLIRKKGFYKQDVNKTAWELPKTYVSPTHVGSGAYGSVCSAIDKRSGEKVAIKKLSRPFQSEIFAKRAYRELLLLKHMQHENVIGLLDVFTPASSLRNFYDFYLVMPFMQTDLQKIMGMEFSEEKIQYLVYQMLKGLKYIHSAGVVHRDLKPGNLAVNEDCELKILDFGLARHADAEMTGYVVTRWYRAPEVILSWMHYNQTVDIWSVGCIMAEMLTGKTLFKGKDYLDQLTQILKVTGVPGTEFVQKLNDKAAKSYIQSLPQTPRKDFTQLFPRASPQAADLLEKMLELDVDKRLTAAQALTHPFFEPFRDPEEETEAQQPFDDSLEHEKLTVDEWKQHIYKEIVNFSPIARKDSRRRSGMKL
Cyclin-dependent kinase 5/CDK5 activator 1, sequence (Q00535 whole entry, the tested form may be a part): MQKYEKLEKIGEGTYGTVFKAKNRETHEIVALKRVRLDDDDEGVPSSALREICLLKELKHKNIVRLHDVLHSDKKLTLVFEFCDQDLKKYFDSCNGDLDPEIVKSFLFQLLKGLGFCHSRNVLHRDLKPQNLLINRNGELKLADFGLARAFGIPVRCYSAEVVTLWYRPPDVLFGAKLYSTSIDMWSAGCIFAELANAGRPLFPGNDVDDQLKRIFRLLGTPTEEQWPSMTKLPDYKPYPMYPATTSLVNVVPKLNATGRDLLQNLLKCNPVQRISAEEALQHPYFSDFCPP
Cyclin-dependent kinase 5/CDK5 activator 1, sequence (Q15078 whole entry, further chain, the tested form may be a part): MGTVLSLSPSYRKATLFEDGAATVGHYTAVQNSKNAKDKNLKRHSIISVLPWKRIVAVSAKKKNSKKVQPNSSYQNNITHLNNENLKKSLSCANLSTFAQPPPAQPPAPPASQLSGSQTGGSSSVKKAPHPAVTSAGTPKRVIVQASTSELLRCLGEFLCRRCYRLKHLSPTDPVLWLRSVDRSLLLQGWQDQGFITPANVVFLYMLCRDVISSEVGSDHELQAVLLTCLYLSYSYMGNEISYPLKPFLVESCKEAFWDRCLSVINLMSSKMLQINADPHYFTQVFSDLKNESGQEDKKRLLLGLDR
Cyclin-dependent kinase 7 (Homo sapiens), sequence (P50613 whole entry, the tested form may be a part, canonical isoform): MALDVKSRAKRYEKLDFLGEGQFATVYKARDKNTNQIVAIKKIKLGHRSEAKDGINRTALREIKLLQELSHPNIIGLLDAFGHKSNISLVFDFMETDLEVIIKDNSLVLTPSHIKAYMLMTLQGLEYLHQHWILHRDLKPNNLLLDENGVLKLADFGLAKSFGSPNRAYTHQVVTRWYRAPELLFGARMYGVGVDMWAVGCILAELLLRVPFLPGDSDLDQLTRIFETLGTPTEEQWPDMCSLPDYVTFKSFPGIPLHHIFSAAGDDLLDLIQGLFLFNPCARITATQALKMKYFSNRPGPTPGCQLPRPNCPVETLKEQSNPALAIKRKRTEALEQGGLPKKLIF
Ribosomal protein S6 kinase beta-1 (Homo sapiens), sequence (P23443 whole entry, looked up, the tested form may be a part): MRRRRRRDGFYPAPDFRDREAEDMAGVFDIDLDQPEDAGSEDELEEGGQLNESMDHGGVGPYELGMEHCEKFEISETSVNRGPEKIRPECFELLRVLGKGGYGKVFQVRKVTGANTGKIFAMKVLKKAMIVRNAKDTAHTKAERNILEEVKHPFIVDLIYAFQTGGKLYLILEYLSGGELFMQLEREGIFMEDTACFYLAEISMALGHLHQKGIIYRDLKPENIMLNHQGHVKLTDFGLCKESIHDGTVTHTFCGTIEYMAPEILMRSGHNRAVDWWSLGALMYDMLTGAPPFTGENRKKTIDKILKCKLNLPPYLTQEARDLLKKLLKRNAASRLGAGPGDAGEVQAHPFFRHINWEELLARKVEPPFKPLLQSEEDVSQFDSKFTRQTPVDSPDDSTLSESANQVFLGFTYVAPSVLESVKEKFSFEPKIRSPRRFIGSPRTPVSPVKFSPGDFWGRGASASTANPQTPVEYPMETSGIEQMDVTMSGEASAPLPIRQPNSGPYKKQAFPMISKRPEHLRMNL

In the case of COCCN[C@H]1CC[C@H](Nc2cc(-c3csc(NCC4(C#N)CCOCC4)n3)c(Cl)cn2)CC1, the inhibition [1] is reported as “inactive”, the Activity [2] is reported as 90% and the Activity [3] is reported as 91%. For the same molecule, the AUC(0-t) [4] was 393 ng·h/mL, the Activity [5] was 89% and the GI50 (MOLM-14) was 1.1 nM. The Activity [6] was 100%, the Activity [7] was 95% and the IC50 [8] was 4640 nM. It also gave an Activity [9] of 78%, an Activity [10] of 98% and an Activity [11] of 100%. It also gave an Activity [12] of 100%, an Activity [13] of 72% and an Activity [14] of 81%. The Activity [15] was 100%, the Activity [16] was 85% and the Activity [17] was 90%.
